The values that follow come from ChEMBL document CHEMBL1154145, “Inhibitory effect of macabarterin, a polyoxygenated ellagitannin from Macaranga barteri, on human neutrophil respiratory burst activity” (J Nat Prod, 2008).

Values after ≈ are worked out from the molar mass of the structure shown.

Assay [1] in a line: Antiinflammatory activity in human neutrophils assessed as respiratory burst inhibition at 1000 ug/ml by WST-1 assay. In kind it is functional. The note with it: Neutrophil. Put shortly: (§1)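 Neutrophils came from heparinized blood of healthy volunteers, diluted with modified Hank's solution (MHS, pH 7.4), left 20 min at RT, then Ficoll-separated (>97% trypan-blue viable). 1.0 × 10^4 cells/mL in MHS with 250 µM WST-1 and compound were equilibrated at 37 °C. Opsonized zymosan A (15 mg/mL, pooled human serum) was added to start the reaction. A450 was read. Inhibition was calculated against a DMSO blank from five replicates.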
A general note: Formazan colour is commonly taken as a measure of viable cells.

Assay [2] is described as follows: Antiinflammatory activity in human neutrophils assessed inhibition of superoxide anions production. Format: functional, cell-based. Conditions: Neutrophil. The essentials: as §1

What is called inhibition is how much of the control response was suppressed. A word on the IC50: it is the midpoint of a concentration-inhibition curve. A higher IC50 goes with a need for much substance. Turning to `O=C(O[C@@H]1O[C@@H]2COC(=O)c3cc(O)c(O)c(O)c3-c3c(cc(O)c(O)c3O)C(=O)O[C@@H]3[C@H]1OC(=O)c1cc(O)c(O)c4c1C1C5(C[C@]6(O)OC[C@@H](O)[C@@H]6C[C@@H]5C(O)(O)C(O)(O)[C@]1(O)O4)C(=O)O[C@@H]32)c1cc(O)c(O)c(O)c1` (stereo partly specified) [MACABARTERIN], the inhibition at 1000 µg/mL in assay [1] is 73.2%. For the same molecule, the IC50 in assay [2] came out at 821 µg/mL (≈ 746 µM).

`COc1cc2ccc(=O)oc2cc1O` [SCOPOLETIN]: in assay [1], the inhibition at 1000 µg/mL turned out to be 31.2%.

Consider `CC(=O)Oc1ccccc1C(=O)O` [ASPIRIN], for which the inhibition at 1000 µg/mL in assay [1] was 70.5%. Moreover, the IC50 in assay [2] was determined as 279 µg/mL (≈ 1550 µM).

For the molecule `COc1ccc2c(c1)c(CC(=O)O)c(C)n2C(=O)c1ccc(Cl)cc1` [INDOMETHACIN], in assay [1], the inhibition at 1000 µg/mL was found to be 58.8%. The same molecule showed an IC50 in assay [2] of 758 µg/mL (≈ 2120 µM).

Take `O=c1oc2c(O)c(O)cc3c(=O)oc4c(O)c(O)cc1c4c23` [ELLAGIC ACID]: in assay [1], the inhibition at 1000 µg/mL stood at 27.1%.

For `COc1c(O[C@@H]2OC[C@@H](O)[C@H](O)[C@H]2O)cc2c(=O)oc3c(O)c(O)cc4c(=O)oc1c2c34`, the inhibition at 1000 µg/mL in assay [1] was 29.1%.

Regarding `COc1c(O)cc2c(=O)oc3c(O)c(O)cc4c(=O)oc1c2c34`, the inhibition at 1000 µg/mL in assay [1] is 13.7%.

Consider `O=C(O)c1cc(O)c(O)c(O)c1` [GALLIC ACID], for which, in assay [1], the inhibition at 1000 µg/mL was 42.9%.
